This series is described as follows: Toxicity liver stage against HepG2, at 10uM. Also noted: test concentration 10 uM, cell line HepG2-A16-CD81EGFP. The format is cell-based. The conditions noted are these: human, HepG2-A16-CD81EGFP cells; read-out: INHIBITION
In short, it runs like this:
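Uninfected HepG2-A16-CD81EGFP cells, 3 × 10^3 per well, 1536-well, plated on prespotted compound at 10 μM final, parasite-free screening media added to match infected plates; puromycin 10 μM positive, DMSO 0.5% negative; run in parallel with 48 h PbLuc assay at 37 °C, 5% CO2; viability by CellTiter-Glo luminescence, normalized to controls.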
In the case of `CC(C)CN1C[C@@H]2OCC(=O)N(Cc3nccn3C)[C@@H]2C1`, the cytotoxicity at 10 µM stood at 0.174%. Take `O[C@@H]1C[C@@H](c2nc(-c3ccccc3)no2)N(Cc2cccnc2)C1`: the cytotoxicity at 10 µM was determined as 3.69%. As to `CC(=O)N1CCC(N2CCOC[C@H]2c2nc(-c3ccccc3)c[nH]2)CC1`, the cytotoxicity at 10 µM amounted to 1.74%. The same measure for `COC(=O)[C@@H]1CN(S(=O)(=O)c2ccccc2)CCN1S(C)(=O)=O`: 0.471%. The same measure for `COC(=O)[C@@H]1Cc2ncn(C)c2CN1S(=O)(=O)c1ccc(C)cc1`: 2.08%.

For `CCS(=O)(=O)N1CCc2ccc(NC(=O)NC(C)(C)C)cc21`, the cytotoxicity at 10 µM was -6.69%. On to `CN1CC[C@H](N(Cc2ccccc2)C2COC2)C[C@H](O)C1`, for which the cytotoxicity at 10 µM turned out to be 4.27%.

For `CC(C)CN1CC(O)CN(C(=O)c2cccc(C(F)(F)F)c2)CC1=O` (stereo unspecified), the cytotoxicity at 10 µM was -7.08%. Turning to `Cn1nc(-c2ccccc2)c(Cl)c1C(=O)O`, the cytotoxicity at 10 µM is -45%. Regarding `CNC(=O)c1cn(C)c(-c2nc3cc(NC(C)=O)ccc3n2C)c1OC`, the cytotoxicity at 10 µM is -42.5%. With `O=C(NCCN1CCOCC1)c1nc2ccccc2c(=O)[nH]1` the figure was 11.3%.

Regarding `O=C(Nc1ccccc1F)C1CN(C(=O)c2ccc3c(c2)OCO3)C1`, the cytotoxicity at 10 µM was -5.96%. With `CS(=O)(=O)N1CCc2ccc(=O)n(CC3CCOCC3)c2CC1` the figure was 6.4%.

`CN(Cc1cccnc1)CC1CC12CCN(Cc1nccs1)CC2` (stereo unspecified): the cytotoxicity at 10 µM turned out to be 10.2%. Consider `O=C(c1ccc(F)cc1)N1C[C@@H]2CN(c3ncccn3)C[C@@H]2C1`, for which the cytotoxicity at 10 µM was determined as 7.98%.

Regarding `CC(=O)N1C[C@H]2CCCN(c3ncc(C)cn3)[C@H]2C1`, the cytotoxicity at 10 µM was 9.52%. Regarding `CCS(=O)(=O)N1CCN(C(=O)C(C)C)CC2(CC(=O)N(C)C2)C1` (stereo unspecified), the cytotoxicity at 10 µM came to 8.4%. On to `Cc1ccoc1C(=O)N1CCCC2(CCCN2S(C)(=O)=O)C1` (stereo unspecified), for which the cytotoxicity at 10 µM was -143%. Take `O=C(NCC1CC1)[C@H]1CC[C@@H]2[C@@H](CCN2Cc2nccs2)O1`: the cytotoxicity at 10 µM stood at 6.93%. As for `O=C(O)c1cc(-c2ccccc2)ns1`, the cytotoxicity at 10 µM stood at 1.91%. With `Cn1cnnc1S(=O)(=O)C1CCN(S(=O)(=O)C2CC2)CC1`, the cytotoxicity at 10 µM is -9.99%.

Turning to `O=C1CNc2ncnc(Nc3cccc(Cn4cccn4)c3)c2N1`, the cytotoxicity at 10 µM stood at 19.8%. In the case of `CSc1ccc(-c2noc(CN(Cc3ccccc3)C(C)C)n2)cc1`, the cytotoxicity at 10 µM came out at 3.88%.

As to `Cc1c(NC(=O)c2cccc(Br)c2)c(C(=O)N(C)C)nn1C`, the cytotoxicity at 10 µM came out at 2.35%.

Consider `Cc1n[nH]c(C)c1-c1cnc(CC2CCN(C)C2)cn1` (stereo unspecified), for which the cytotoxicity at 10 µM is -2.11%. With `Cn1nc(C2CCNC2)c2c(C(=O)NC3CC3)cc(C3CC3)nc21` (stereo unspecified) the figure was 13.9%; with `CCC(CC(=O)NS(=O)(=O)C(C)C)c1ccccc1` (stereo unspecified), -49.1%. Consider `CC(C)OCc1ccc(CNC(=O)NC2(CO)CCCC2)cc1`, for which the cytotoxicity at 10 µM is -48.9%. In the case of `COCCN1CCC(CNc2cnc3ccccc3n2)CC1`, the cytotoxicity at 10 µM is -46.6%. Turning to `CN(Cc1cc(Br)c2c(c1)OCO2)Cc1cscn1`, the cytotoxicity at 10 µM is -12.2%. As for `Cc1ccc(S(=O)(=O)Cc2nsc(N(C)C)n2)c(C)c1`, the cytotoxicity at 10 µM was -25.2%. Regarding `O=C(c1ccccc1O)N1CCn2c(nnc2C(F)(F)F)C1`, the cytotoxicity at 10 µM is 14.6%. Consider `Cc1noc(CCCC(=O)N2CCN(C)CC2c2ccccc2)n1` (stereo unspecified), for which the cytotoxicity at 10 µM was -6.73%.

On to `COc1cccc(C2CCCN2C(=O)NCCCn2cccn2)c1` (stereo unspecified), for which the cytotoxicity at 10 µM is 15.5%. `Cc1cc2n(n1)CC(CNC1CCN(CCc3ccccc3)CC1)CN2` (stereo unspecified): the cytotoxicity at 10 µM was 2.7%. With `CCNC(=O)N(CCCO)C1CCCc2ccccc21` (stereo unspecified), the cytotoxicity at 10 µM is -11%. In the case of `CC(C)c1noc(C(C)N2CCN(c3ccc(C#N)cn3)CC2)n1` (stereo unspecified), the cytotoxicity at 10 µM is -2.57%. As for `O=C(c1n[nH]c(=O)c2ccccc12)N1CCCC1Cn1cccn1` (stereo unspecified), the cytotoxicity at 10 µM is -0.743%. As to `COc1cc2c(cc1OC)S(=O)(=O)N(Cc1ccc(C)cc1)C2=O`, the cytotoxicity at 10 µM amounted to 8.74%.

Take `CC(=O)Nc1ccc(/C=C/c2ncc(C(=O)O)s2)cc1`: the cytotoxicity at 10 µM was -3.54%.

Regarding `COCCN(CCOC)c1ncccc1I`, the cytotoxicity at 10 µM is -2.69%. With `c1ccc(Cn2ccnc2CNC2CCCOc3ccccc32)cc1` (stereo unspecified) the figure was -4.34%; with `CC(C)c1noc(OCc2cccc(C#N)c2)n1`, -43.6%. The same measure for `CC1CCCN(C(=O)c2ncncc2Cl)C1` (stereo unspecified): 8.43%. Consider `O=C(Cn1cc(Cl)cn1)N1CCNC1=O`, for which the cytotoxicity at 10 µM was -13.2%. As for `CCC1(CNCc2ncc[nH]2)CCCC1`, the cytotoxicity at 10 µM is -3.09%. The same measure for `Cc1cccc(CNc2nnc(C(C)C)o2)c1`: 12.2%. Turning to `Cc1cnc(C(=O)N2C[C@H](N3CCOCC3)[C@@H]3OCCC[C@@H]32)cn1`, the cytotoxicity at 10 µM was -107%.

With `CCOC1COC2(CCN(S(=O)(=O)c3ccc(F)cc3)CC2)C1` (stereo unspecified), the cytotoxicity at 10 µM was -109%. For the compound `Cn1ccnc1SCCNC(=O)Cn1cnc2ccccc2c1=O`, the cytotoxicity at 10 µM is -20.7%. Regarding `O=C(c1cccc(S(=O)(=O)NC[C@@H]2C[C@H](F)CN2)c1)N1CCCCC1`, the cytotoxicity at 10 µM was 3.5%. With `CCCN1CCCC2(CCN(C(=O)CCCn3cncn3)C2)C1=O` (stereo unspecified) the figure was -1.84%. `OC1(CNCCCN2CCCc3ccccc32)CNCCOC1` (stereo unspecified): the cytotoxicity at 10 µM worked out at 13.2%.

As for `OC1(CN2CCCC2)CCCN(Cc2cnc(-c3ccccc3)nc2)C1` (stereo unspecified), the cytotoxicity at 10 µM is -11.9%. As for `CCOc1ccc(CN2CCN(CCOC)[C@@H]3CS(=O)(=O)C[C@@H]32)cc1`, the cytotoxicity at 10 µM is -1.25%. With `CCCn1cc(C(=O)NCCc2ccncc2)c(C)n1` the figure was 11.2%; with `Cc1nc(CN2CCCC(CCc3ccccc3C(F)(F)F)C2)no1` (stereo unspecified), 2.79%; with `NCc1cn(CC2CCCN(C(=O)NCc3ccc(Cl)cc3)C2)nn1` (stereo unspecified), -22%.

`CN1CCc2[nH]nc(C(=O)N3CCCC4(CC3)CNC(=O)O4)c2C1` (stereo unspecified): the cytotoxicity at 10 µM is -44.6%.

For the compound `COC[C@@]12CC[C@@H](N3CCOCC3)C[C@H]1CCN(c1ncccc1C)C2`, the cytotoxicity at 10 µM was -1.33%.

`O=C(NCC1CCCO1)Nc1nnc(C(F)(F)F)s1` (stereo unspecified): the cytotoxicity at 10 µM is 1.72%. For the compound `Cc1cc(C)n(CC(C)NCc2nc(-c3cccnc3)no2)n1` (stereo unspecified), the cytotoxicity at 10 µM is 0.107%.

`Cc1nn(C)c(C)c1-c1cc(-c2cc(CC(=O)O)cs2)nc(N)c1C#N`: the cytotoxicity at 10 µM turned out to be 0.701%.

With `CCCc1nc(C)cc(N2CCNC(C(=O)Nc3ccc(C)nc3)C2)n1` (stereo unspecified), the cytotoxicity at 10 µM is -48.5%. As for `CCc1ncc(C(=O)N2CCN(c3cnn(C)c(=O)c3)CC2)cn1`, the cytotoxicity at 10 µM was -8.3%. For the compound `COCCN(C)C[C@@H]1CN(C(=O)c2ccc(O)c(Cl)c2)C[C@@H]1CO`, the cytotoxicity at 10 µM was 10.5%. Regarding `CN1CCCC[C@@H]2[C@H]1[C@@H](c1ccccc1)CCN2C(=O)c1cnccn1`, the cytotoxicity at 10 µM was -3.81%. With `CC(Cn1ccnc1)NC(=O)C1(c2ccccc2)CC1` (stereo unspecified), the cytotoxicity at 10 µM was -5.74%. `COc1ccc(CN2CCN(C(=O)c3ccc(C)n3C)CC2)cc1`: the cytotoxicity at 10 µM is -0.0113%. `Cc1csc(N2CCCN(C(=O)c3occc3C)CC2)n1`: the cytotoxicity at 10 µM was -13.8%. With `Cc1ncc2c(n1)CN(CC(=O)Nc1ccc(Cl)cn1)CC2`, the cytotoxicity at 10 µM is -6.19%. As to `CNc1snc(C)c1C(=O)N1CCCC(n2cccn2)C1` (stereo unspecified), the cytotoxicity at 10 µM was -3.81%.

Take `COc1ccc(COCC(O)CNC(=O)c2ccc(C#N)cc2)cc1` (stereo unspecified): the cytotoxicity at 10 µM stood at 0.561%. As for `COCc1nc(C(=O)N2CCCC2c2ccc(OC)cc2)cs1` (stereo unspecified), the cytotoxicity at 10 µM was -3.81%. `COc1cc(CNC(=O)c2c(C)noc2C(C)C)ccn1`: the cytotoxicity at 10 µM is -7.9%. Consider `COc1cccc(S(=O)(=O)NC(=O)COc2c(C)cccc2C)c1`, for which the cytotoxicity at 10 µM was -5.84%.

As for `CCN(Cc1ccc2c(c1)OCCO2)S(=O)(=O)N(C)C(C)C`, the cytotoxicity at 10 µM was -9.21%.

On to `O=C(Cc1ccc2c(c1)CCC2)NCCNc1ncccn1`, for which the cytotoxicity at 10 µM is -3.93%. On to `CCc1ccc(S(=O)(=O)Nc2cc(OC)c(OC)cc2C(=O)O)s1`, for which the cytotoxicity at 10 µM was -7.22%. With `Cc1ccc(-c2nc(CN3CCc4c(ncn4C)C3)cs2)o1` the figure was -11.3%; with `CC(C)c1cc(CNC(=O)N2CCC(Cc3cnn(C)c3)C2)on1` (stereo unspecified), -10.9%; with `CC(=O)N1CCCN(C(=O)CCc2c(C)noc2C)CC1`, -6.38%. Regarding `Cc1cc(C)n(C2CN(CC(O)c3ccc4c(c3)OCO4)C2)n1` (stereo unspecified), the cytotoxicity at 10 µM was -15.7%.

Regarding `O=C(NCc1ccc(-n2cncn2)nc1)c1ccoc1`, the cytotoxicity at 10 µM is -2.38%.

With `Cc1cccc(CCC(=O)N2CCCC(c3cc(C(N)=O)[nH]n3)C2)c1` (stereo unspecified), the cytotoxicity at 10 µM was -7.1%. The same measure for `Cn1ccc(C(=O)NCc2cccc(N3CCCCC3=O)c2)cc1=O`: -6.68%; for `CCN1CCN(Cc2ccnc(-c3cccnc3)n2)CC1`: -5.23%; for `Cc1ccc(CN2CC[C@H]3CO[C@H](CN4CCN(C)CC4)[C@H]3C2)o1`: -118%. As to `Cn1nccc1-c1nnn2c1COCC(CNC1CCOCC1)C2` (stereo unspecified), the cytotoxicity at 10 µM was -103%.

On to `Cc1ccc(Oc2cc(CN)ccn2)cc1C`, for which the cytotoxicity at 10 µM is -0.578%. For the compound `NCC1[C@H]2CN(Cc3ccccc3F)C[C@@H]12` (stereo partly specified), the cytotoxicity at 10 µM is -7.52%.

Consider `CCS(=O)(=O)N1CCC2(CC1)CN(c1cccnc1)C(=O)CO2`, for which the cytotoxicity at 10 µM was -109%. With `Fc1ccc(CN2CCCn3cnc(COCC4CC4)c3C2)cc1` the figure was 7.43%; with `Cc1ccc2c(c1)CN(C(=O)c1cccnc1)C(CN(C)C)CO2` (stereo unspecified), -25.5%. For the compound `O=C1NCC[C@]12CN(Cc1nccs1)C[C@H]2c1ccccc1`, the cytotoxicity at 10 µM came to 11%. For the compound `CSCCCN1C[C@@H]2CC[C@H]1CN(Cc1[nH]cnc1C)C2`, the cytotoxicity at 10 µM was determined as 1.2%.

The values are drawn from ChEMBL document CHEMBL4513216, “Probing the Open Global Health Chemical Diversity Library for Multistage-Active Starting Points for Next-Generation Antimalarials” (ACS Infect Dis, 2020).
